Screens deposited in PubChem BioAssay by several laboratories.
Shown are actives, neighbours in structure and some others; about 2.8% of the full set was active somewhere.
NPY1 pot ag: potentiators or agonists of human neuropeptide Y receptor Y1. AID 1304. NPY-Y1 expressing cells, potentiator/agonist activation. P25929. activation, % at 3.6 µM. 0.37% of 220,000 active; in the data active = activation above about 33%, passing the limit was not always enough;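 note: cells stimulated with NPY at EC10 then isoproterenol at EC100; 0% = low agonist plus stimulus and 100% = saturating agonist plus stimulus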
Target sequence (P25929 whole entry, looked up): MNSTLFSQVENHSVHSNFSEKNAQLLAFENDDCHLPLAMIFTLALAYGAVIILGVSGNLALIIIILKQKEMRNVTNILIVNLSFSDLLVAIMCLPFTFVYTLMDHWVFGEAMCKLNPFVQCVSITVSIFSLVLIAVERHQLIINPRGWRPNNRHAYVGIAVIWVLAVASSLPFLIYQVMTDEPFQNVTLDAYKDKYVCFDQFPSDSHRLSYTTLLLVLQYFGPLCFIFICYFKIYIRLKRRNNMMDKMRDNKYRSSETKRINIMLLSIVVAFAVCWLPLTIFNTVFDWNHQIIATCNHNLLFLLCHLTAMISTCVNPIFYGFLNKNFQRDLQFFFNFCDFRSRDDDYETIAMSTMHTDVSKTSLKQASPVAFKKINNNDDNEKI
EP2 modulator: modulators of human EP2 prostaglandin E2 receptor; P43116; induction, % at 25 µM; 0.83% of 260,000 active; EP2-expressing cells, cAMP HTRF FRET, PGE2 co-stimulation;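 active = compounds whose cAMP rise, as percent of the full-agonist control response, exceeds 60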;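 note: rat C6 glioma line stably carrying human EP2 under a CMV promoter; the protocol text gives 20 µM as final concentration; 100% = response of wells given 1 µM PGE2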
Target sequence (P43116 whole entry, looked up): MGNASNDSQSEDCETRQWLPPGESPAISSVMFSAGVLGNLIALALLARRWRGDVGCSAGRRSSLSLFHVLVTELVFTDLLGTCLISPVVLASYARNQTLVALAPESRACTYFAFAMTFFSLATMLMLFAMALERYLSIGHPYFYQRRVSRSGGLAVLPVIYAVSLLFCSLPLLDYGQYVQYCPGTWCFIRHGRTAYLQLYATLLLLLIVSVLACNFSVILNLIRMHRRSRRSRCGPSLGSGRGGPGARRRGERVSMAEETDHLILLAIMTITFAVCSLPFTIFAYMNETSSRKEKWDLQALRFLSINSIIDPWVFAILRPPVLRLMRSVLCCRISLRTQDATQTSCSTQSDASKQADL
NPY Y1 blocker: antagonists of human neuropeptide Y receptor Y1 | P25929 | HEK293-CNG Y1 cells, membrane potential fluorescence; NPY at EC95, then isoproterenol | inhibition, % at 3.6 µM | 1% of 200,000 active | AID 1040;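 active = inhibition above the campaign mean inhibition of all tested compounds plus 3 SD, cut at about 20% in these data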;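 note: 0% = DMSO wells given NPY plus isoproterenol and 100% = isoproterenol alone without NPY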
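Material: Y1- and CNG-channel-expressing HEK293 cells / Probe or stimulus: NPY 25 nM then isoproterenol 1 µM plus Ro 20-1724 25 µM / Doses: 3.6 µM single dose, DMSO 0.4% / Schedule: compound incubation 1 h at room temperature, readout 45 min post-stimulation / Signal: membrane potential fluorescence / Benchmarks: isoproterenol-only wells as full block versus NPY-plus-isoproterenol wells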
NPY-Y2 PAM-ag: human NPY-Y2 potentiation or agonism, primary screen | P49146 | 0.45% of 220,000 active | activation, % at 3.6 µM | cells expressing NPY-Y2, potentiator/agonist read-out; in the data active = activation above about 27%;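 note: cells stimulated with NPY near EC25 plus isoproterenol at EC100; 0% = vehicle plus submaximal agonist and 100% = vehicle plus saturating agonist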
PGE2 EP2 inh: inhibitors of human EP2 prostaglandin E2 receptor. P43116. C6 glioma cells expressing human EP2, cAMP TR-FRET; cells stimulated with saturating PGE2. 0.52% of 260,000 active. inhibition, % at 25 µM;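 active = percent inhibition above 40 after rounding to a whole number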;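 note: rat C6 glioma host cells with rolipram phosphodiesterase inhibitor present; the protocol text gives 20 µM as final concentration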
NPY-Y2 antag: blocks the human neuropeptide Y Y2 receptor; AID 793; NPY-Y2 expressing cells, antagonist mode; inhibition, % at 2.7 µM; P49146; 0.99% of 140,000 active; in the data active = inhibition above about 17%;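 note: 0% = vehicle with agonist challenge and 100% = reference antagonist with challenge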
EP2 cAMP induct: EP2 receptor cAMP induction, counter-screens negative; C6 glioma EP2 cells, cAMP HTRF induction; plus low (about EC15) PGE2 agonist; shares compounds with EP2 modulator; calls only at 20 µM (by protocol); 47% of 1,300 active;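 active = cAMP induction above 50% in the main assay while under 30% in all four parallel counter assays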;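 note: rat C6 glioma cells stably expressing human EP2 receptor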
* hit, by the source's call; i = inactive; · = no result given; + = active, no number.

SMILES | NPY1 pot ag | EP2 modulator | NPY Y1 blocker | NPY-Y2 PAM-ag | PGE2 EP2 inh | NPY-Y2 antag | EP2 cAMP induct
CC1(C)CC[C@]2(C(=O)O)CC[C@]3(C)C(=CCC4[C@@]5(C)CC[C@H](O)[C@@](C)(CO)C5CC[C@]43C)C2C1 (stereo partly drawn) | · | 27.7 | · | · | 10.1 | · | ·
CCOC(=O)c1cc2c(=O)n3ccccc3nc2n(CCCOC)c1=NC(=O)c1ccncc1 | 6.7 | -1.1 | 3.1 | 1.8 | 3.4 | · | ·
Cc1ccccc1N(CC(=O)Nc1ccc2c(c1)OCCO2)S(C)(=O)=O | · | -38.1 | · | · | 5.6 | · | ·
COC(=O)C(C(=O)OC)c1ccccc1[N+](=O)[O-] | -11.3 | 6.9 | -1.9 | 16.8 | 5.5 | 2.0 | ·
CCOC(=O)c1c(NC(=O)CSc2nc3cc(Cl)ccc3s2)sc(C(C)=O)c1C | 11.2 | 7.6 | 0.9 | 1.2 | 12.8 | 0.3 | ·
COc1cccc(CN2CCN(C(=O)c3ccc(N(C)C)cc3)[C@@H](C)C2)c1 | · | -85.5 | · | · | · | · | ·
COc1cc(S(=O)(=O)N(Cc2ccc(C)cc2)Cc2ccco2)ccc1-n1cnnn1 | -25.6 | 26.3 | 8.3 | 9.4 | 2.2 | 1.0 | ·
O=Cc1cn(-c2ccccc2)nc1-c1cc2ccccc2oc1=O | -20.6 | 56.1 | 3.6 | 2.2 | 17.8 | 4.7 | ·
CCOP(=O)(OCC)C(Nc1ccccc1)c1cccnc1 (stereo not drawn) | 0.8 | 26.1 | · | -9.3 | 6.2 | · | ·
CCCn1c(=O)c(C(=O)NCc2ccncc2)c(O)c2ccccc21 | -6.6 | 55.8 | 8.6 | -11.3 | 16.1 | 4.8 | ·
Cc1ccc(CNCc2cc3c(C)nn(-c4ccc(F)cc4)c3[nH]c2=O)cc1 | · | -10.2 | · | · | 8.6 | · | ·
O=C(O)/C(=C/c1ccco1)c1ccccc1 | -14.2 | 12.7 | 8.3 | -12.0 | -1.9 | · | ·
CCN(CC)c1ccc(/C=C2\C(=O)c3ccc(C(=O)O)cc3C2=O)cc1 | 13.0 | 73.6* | -4.7 | 3.7 | 10.6 | 6.6 | +
CCOC(=O)C(C)Sc1nc(-c2ccccc2)nc2ccccc12 (stereo not drawn) | -13.4 | 87.3* | 5.8 | -8.4 | 3.0 | · | +
COc1cc2ccccc2cc1C(=O)NC(=S)Nc1cc(C(=O)O)ccc1C | -2.0 | 99.6* | 4.7 | -19.8 | 2.1 | · | +
CCC1(C)Cc2ccccc2-c2nc3n(c(=O)c21)CCS3 (stereo not drawn) | 16.1 | 78.6* | -5.6 | 16.4 | 11.9 | 4.3 | +
Cc1cc2cc(CN(Cc3cccs3)Cc3nnnn3Cc3ccccc3)c(=O)[nH]c2cc1C | · | 17.7 | · | · | 14.1 | · | ·
CCN=c1scc(-c2cccs2)n1/N=C/c1cc(OC)ccc1O | -13.5 | -57.7 | -1.1 | -0.7 | 8.6 | 3.5 | ·
O=C(Cc1c[nH]c2ccccc12)N1CCCCC1c1nc2ccccc2[nH]1 (stereo not drawn) | · | -45.5 | · | · | · | · | ·
N#Cc1c(N)nc2c3c(sc(=N)c2c1N)NC(=O)CC3c1c(F)cccc1Cl (stereo not drawn) | 12.7 | 67.8* | -1.4 | -3.2 | 8.4 | 0.3 | +
Cc1ccsc1-c1n[nH]c(=S)n1C1CCCCC1 | 3.4 | 62.9* | -5.8 | -0.5 | 6.0 | 6.3 | i
O=C(O)c1ccc(-c2ccccc2Cl)o1 | -31.7 | 69.4* | 14.4 | -20.7 | 9.8 | 5.1 | i
COC(=O)c1c(NC(=O)c2ccccc2F)sc(C(=O)N2CCCCC2)c1C | · | 23.3 | · | · | 24.5 | · | ·
Clc1ccc(COn2c(-c3ccccc3)nc3ccccc32)cc1 | -110.9 | 66.7* | 53.6* | -77.4 | 3.3 | 37.2* | i
COc1cccc(/C=N/n2c(N)c(S(=O)(=O)c3cccs3)c3nc4ccccc4nc32)c1 | 1.9 | -6.9 | -1.0 | 8.2 | 4.3 | 3.3 | ·
SMILES | NPY1 pot ag | EP2 modulator | NPY Y1 blocker | NPY-Y2 PAM-ag | PGE2 EP2 inh | NPY-Y2 antag | EP2 cAMP induct
CC(=O)N(Cc1cccs1)Cc1cc2ccc(C)c(C)c2nc1Cl | 6.0 | 76.5* | 3.9 | -4.2 | 7.8 | · | i
Cc1ccc(N(C(=O)c2snc(C(N)=O)c2N)C(C(=O)NCCC(C)C)c2ccco2)cc1 (stereo not drawn) | 2.3 | 77.8* | -3.2 | 15.3 | 5.8 | · | i
COc1ccc(S(=O)(=O)N2c3cc(C)ccc3OCC2C(C)(C)C)cc1 (stereo not drawn) | -2.6 | 66.1* | 0.2 | -3.5 | 8.8 | 4.8 | +
Cc1nn(CC(=O)N[C@H](Cn2nc(-c3ccc(F)c(F)c3)ccc2=O)C(C)C)c(C)c1C | · | 21.9 | · | · | · | · | ·
CCOC(=O)Cc1csc(NC(NC(=O)CC)(C(F)(F)F)C(F)(F)F)n1 | 7.4 | 65.2* | -1.1 | 9.2 | 9.8 | -1.6 | i
CC(=O)N1c2ccccc2C(C)CC12CCCCC2 (stereo not drawn) | 12.5 | 93.4* | 5.7 | 4.1 | 8.2 | 2.3 | +
CC(C)OC(=O)CSc1nc(Cc2ccccc2)nc2ccccc12 | -2.7 | 74.4* | 8.9 | -17.0 | 7.2 | · | +
NNC(=O)Cn1c(-c2nonc2N)nc2ccccc21 | -19.1 | 9.6 | -0.8 | -10.1 | 2.1 | · | ·
CC(=O)O[C@H]1CC[C@@]2(C)[C@@H](CC[C@H]3[C@H]2CC(=O)[C@]2(C)[C@@H]3C[C@H]3CC(C)=CC(=O)[C@@H]32)C1 | · | 63.8* | · | · | 44.9* | · | i
CCOC(=O)CSc1nc(-c2ccccc2)nc2ccccc12 | -25.4 | 70.2* | 2.6 | -17.8 | 5.4 | 10.5 | +
COc1ccc(C=O)cc1COc1c(F)c(F)cc(F)c1F | 8.4 | 31.3 | 7.8 | -24.4 | 14.5 | 4.5 | ·
Cc1cccc(NS(=O)(=O)c2cccs2)n1 | -3.4 | 4.1 | 4.6 | -11.7 | 8.5 | 3.4 | ·
CCOP(=O)(c1ccccc1)c1nc(-c2ccccc2Cl)oc1N1CCCCC1 (stereo not drawn) | -20.1 | 71.5* | 11.4 | 17.4 | 6.2 | 12.2 | +
CC(=O)N1Cc2ccccc2C(C)CC12CCCCC2 (stereo not drawn) | 10.7 | 66.1* | 1.6 | 8.5 | 10.6 | 6.8 | +
CCCSc1nc(N2CCOCC2)c2c(c1C#N)CCCC2 | -19.5 | 65.8* | -0.4 | -0.7 | 14.9 | 3.4 | +
Cc1cc(-c2ccccc2)nc(N(C)NC(=O)c2cccc(C(F)(F)F)c2)c1S(C)(=O)=O | -7.0 | -23.7 | 1.8 | -7.3 | 19.2 | 2.2 | ·
Cc1ccc(C2(C(=O)N(C)c3nc4c(s3)CCc3occc3-4)CC2)cc1 | · | -27.7 | · | · | 4.9 | · | ·
Nc1c(-c2ccccc2)cnn1-c1cccc(C(F)(F)F)c1 | 7.6 | -18.6 | -3.6 | 6.1 | 0.7 | 1.8 | ·
CC(C)c1nc(N2CCN(C(=O)c3ccccc3)CC2)c(C#N)c2c1COC(C)(C)C2 | -14.9 | 76.9* | -1.4 | 10.5 | 4.6 | 2.1 | +
CCCSc1nc(N2CCCC2)c2c(c1C#N)CC(C)(C)OC2 | -8.5 | 66.2* | 4.5 | 9.8 | 10.9 | 0.7 | +
Cc1ccc(N2C(=O)C(CN3CCCC3)C2c2ccccc2)cc1 (stereo not drawn) | -8.6 | 12.2 | 2.3 | -6.1 | 7.6 | · | ·
Cc1ccc(-c2[nH]nc(N)c2N=Nc2ccccc2C)cc1 | -7.2 | 37.8 | -3.4 | -1.0 | 7.7 | -3.0 | ·
COc1ccc(N=N/C(=C\O)C(=O)c2cccs2)cc1 | 25.5 | 67.2* | -5.4 | 11.1 | 0.6 | · | i
CCOc1ccc2nc(SCC(=O)Nc3ccccc3N3CCOCC3)c(C#N)cc2c1 | · | 7.3 | · | · | 8.8 | · | ·
CCC(C)(C)n1nnnc1CN(CCN1CCOCC1)Cc1cc2c(C)ccc(C)c2[nH]c1=O | · | 0.9 | · | · | 8.4 | · | ·
Cc1ccc(S(=O)(=O)N(C)c2ccccc2)cc1 | 3.1 | 12.0 | -0.1 | -0.5 | 9.3 | 2.1 | ·
CC(C)(Sc1ccc(CCN(CCCCC2CCCCC2)C(=O)NC2CCCCC2)cc1)C(=O)O | · | 66.5* | · | · | 12.9 | · | i
O=S(=O)(c1ccc(S(=O)(=O)N2CCC(c3nc4ccccc4[nH]3)CC2)cc1)N1CCOCC1 | · | 3.7 | · | · | 8.0 | · | ·
Cc1ccc(NC(=O)c2ccccc2-c2ccccc2C(=O)O)cc1C | -4.8 | 20.1 | -0.3 | 5.8 | 7.0 | · | ·
